According to ChEMBL document CHEMBL1126822, “7 alpha-Methyl- and 11 beta-ethoxy-substitution of [125I]-16 alpha-iodoestradiol: effect on estrogen receptor-mediated target tissue uptake” (J Med Chem, 1993):

Assays:
Settings in all cases: in vivo
Rattus norvegicus [1] = experiment: Tissue uptake (muscle) of [125I]- after administration of [125I]-labeled compound to immature female rats (n=3) in the absence of 60 microg coinjected estradiol after 24 hours; assay type: ADME, organism-based
Summary of the method: (§1)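 Immature female Fischer rats, 24 days old, 55-60 g, unanesthetized in retention cages, given HPLC-purified 125I-labeled steroid (3 μCi, 111 kBq) via lateral tail vein in 200 μL of 9% ethanol-saline with 1% Tween-80. The blocking group was coinjected with 60 μg unlabeled estradiol and sampled at 1 h. Animals were killed under ether at 0.5-24 h. Tissues were KCl-washed, blotted, weighed and gamma-counted. Results are % ID/g, with variation as small-sample-corrected %CV.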

Rattus norvegicus [2] = experiment: Tissue uptake (muscle) of [125I]- after administration of [125I]-labeled compound to immature female rats (n=3) in the presence of 60 microg coinjected estradiol after 1 hour; assay type: ADME, organism-based; summary of the method: as §1
Rattus norvegicus [3] = experiment: Tissue uptake (muscle) of [125I]- after administration of [125I]-labeled compound to immature female rats (n=4) in the absence of 60 microg coinjected estradiol after 2 hours; assay type: ADME, organism-based; summary of the method: as §1
Rattus norvegicus [4] = experiment: Tissue uptake (muscle) of [125I]- after administration of [125I]-labeled compound to immature female rats (n=4) in the absence of 60 microg coinjected estradiol after 5 hours; assay type: ADME, organism-based; summary of the method: as §1
Rattus norvegicus [5] = experiment: Tissue uptake (muscle) of [125I]- after administration of [125I]-labeled compound to immature female rats (n=5) in the absence of 60 microg coinjected estradiol after 1 hour; assay type: ADME, organism-based; summary of the method: as §1
Rattus norvegicus [6] = experiment: Tissue uptake (fat) of [125I]- after administration of [125I]-labeled compound to immature female rats (n=4) in the absence of 60 microg coinjected estradiol after 2 hours; assay type: ADME, organism-based; summary of the method: as §1
Rattus norvegicus [7] = experiment: Tissue uptake (fat) of [125I]- after administration of [125I]-labeled compound to immature female rats (n=4) in the absence of 60 microg coinjected estradiol after 5 hours; assay type: ADME, organism-based; summary of the method: as §1
Rattus norvegicus [8] = experiment: Tissue uptake (fat) of [125I]- after administration of [125I]-labeled compound to immature female rats (n=5) in the absence of 60 microg coinjected estradiol after 1 hour; assay type: ADME, organism-based; summary of the method: as §1
Rattus norvegicus [9] = experiment: Tissue uptake (kidneys) of [125I]- after administration of [125I]-labeled compound to immature female rats (n=3) in the absence of 60 microg coinjected estradiol after 0.5 hours; assay type: ADME, organism-based, Kidney; summary of the method: as §1
Rattus norvegicus [10] = experiment: Tissue uptake (kidneys) of [125I]- after administration of [125I]-labeled compound to immature female rats (n=3) in the absence of 60 microg coinjected estradiol after 24 hours; assay type: ADME, organism-based, Kidney; summary of the method: as §1
Rattus norvegicus [11] = experiment: Tissue uptake (kidneys) of [125I]- after administration of [125I]-labeled compound to immature female rats (n=4) in the absence of 60 microg coinjected estradiol after 2 hours; assay type: ADME, organism-based, Kidney; summary of the method: as §1
Rattus norvegicus [12] = experiment: Tissue uptake (liver) of [125I]- after administration of [125I]-labeled compound to immature female rats (n=3) in the absence of 60 microg coinjected estradiol after 24 hours; assay type: ADME, organism-based; summary of the method: as §1
Rattus norvegicus [13] = experiment: Tissue uptake (liver) of [125I]- after administration of [125I]-labeled compound to immature female rats (n=4) in the absence of 60 microg coinjected estradiol after 5 hours; assay type: ADME, organism-based; summary of the method: as §1
Rattus norvegicus [14] = experiment: Tissue uptake (lungs) of [125I]- after administration of [125I]-labeled compound to immature female rats (n=3) in the absence of 60 microg coinjected estradiol after 0.5 hours; assay type: ADME, organism-based; summary of the method: as §1
Rattus norvegicus [15] = experiment: Tissue uptake (lungs) of [125I]- after administration of [125I]-labeled compound to immature female rats (n=3) in the absence of 60 microg coinjected estradiol after 24 hours; assay type: ADME, organism-based; summary of the method: as §1
Rattus norvegicus [16] = experiment: Tissue uptake (lungs) of [125I]- after administration of [125I]-labeled compound to immature female rats (n=5) in the absence of 60 microg coinjected estradiol after 1 hour; assay type: ADME, organism-based; summary of the method: as §1
Rattus norvegicus [17] = experiment: Tissue uptake (muscle) of [125I]- after administration of [125I]-labeled compound to immature female rats (n=3) in the absence of 60 microg coinjected estradiol after 0.5 hours; assay type: ADME, organism-based; summary of the method: as §1
Rattus norvegicus [18] = experiment: Tissue uptake (spleen) of [125I]- after administration of [125I]-labeled compound to immature female rats (n=3) in the absence of 60 microg coinjected estradiol after 0.5 hours; assay type: ADME, organism-based
Summary of the method: (§2)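 Immature female Fischer rats, 24 days old, 55-60 g, unanesthetized in retention cages, got HPLC-purified n.c.a. 125I-labeled steroid (3 μCi, 111 kBq) by lateral tail vein. Dose was given in 200 μL saline with 9% ethanol and 1% Tween-80. Deep ether anesthesia, axillary artery cut; tissues KCl-washed, blotted, weighed, gamma-counted as % ID/g; variation as small-sample-corrected %CV.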

Rattus norvegicus [19] = experiment: Tissue uptake (spleen) of [125I]- after administration of [125I]-labeled compound to immature female rats (n=3) in the absence of 60 microg coinjected estradiol after 24 hours; assay type: ADME, organism-based; summary of the method: as §2
Rattus norvegicus [20] = experiment: Tissue uptake (spleen) of [125I]- after administration of [125I]-labeled compound to immature female rats (n=4) in the absence of 60 microg coinjected estradiol after 2 hours; assay type: ADME, organism-based; summary of the method: as §2
Rattus norvegicus [21] = experiment: Tissue uptake (spleen) of [125I]- after administration of [125I]-labeled compound to immature female rats (n=4) in the absence of 60 microg coinjected estradiol after 5 hours; assay type: ADME, organism-based; summary of the method: as §2
Rattus norvegicus [22] = experiment: Tissue uptake (uterus) of [125I]- after administration of [125I]-labeled compound to immature female rats (n=5) in the absence of 60 microg coinjected estradiol after 1 hour; assay type: ADME, organism-based; summary of the method: as §2
Rattus norvegicus [23] = experiment: Tissue uptake (thyroid) of [125I]- after administration of [125I]-labeled compound to immature female rats (n=3) in the absence of 60 microg coinjected estradiol after 24 hours; assay type: ADME, organism-based, Thyroid gland; summary of the method: as §2
Rattus norvegicus [24] = experiment: Tissue uptake (thyroid) of [125I]- after administration of [125I]-labeled compound to immature female rats (n=3) in the presence of 60 microg coinjected estradiol after 1 hour; assay type: ADME, organism-based, Thyroid gland; summary of the method: as §2
Rattus norvegicus [25] = experiment: Tissue uptake (thyroid) of [125I]- after administration of [125I]-labeled compound to immature female rats (n=4) in the absence of 60 microg coinjected estradiol after 2 hours; assay type: ADME, organism-based, Thyroid gland; summary of the method: as §2
Rattus norvegicus [26] = experiment: Tissue uptake (thyroid) of [125I]- after administration of [125I]-labeled compound to immature female rats (n=4) in the absence of 60 microg coinjected estradiol after 5 hours; assay type: ADME, organism-based, Thyroid gland; summary of the method: as §2
Rattus norvegicus [27] = experiment: Tissue uptake (thyroid) of [125I]- after administration of [125I]-labeled compound to immature female rats (n=5) in the absence of 60 microg coinjected estradiol after 1 hour; assay type: ADME, organism-based, Thyroid gland; summary of the method: as §2
Rattus norvegicus [28] = experiment: Tissue uptake (uterus) of [125I]- after administration of [125I]-labeled compound to immature female rats (n=3) in the presence of 60 microg coinjected estradiol after 1 hour; assay type: ADME, organism-based; summary of the method: as §2
Rattus norvegicus [29] = experiment: Tissue uptake (uterus) of [125I]- after administration of [125I]-labeled compound to immature female rats (n=4) in the absence of 60 microg coinjected estradiol after 2 hours; assay type: ADME, organism-based; summary of the method: as §2
Rattus norvegicus [30] = experiment: Tissue uptake (blood) of [125I]- after administration of [125I]-labeled compound to immature female rats (n=3) in the absence of 60 microg coinjected estradiol after 0.5 hours; assay type: ADME, organism-based; summary of the method: as §1
Rattus norvegicus [31] = experiment: Tissue uptake (blood) of [125I]- after administration of [125I]-labeled compound to immature female rats (n=3) in the presence of 60 microg coinjected estradiol after 1 hour; assay type: ADME, organism-based; summary of the method: as §1

Row | Structure (SMILES) | ID/g (Rattus norvegicus [1]) [%] | ID/g (Rattus norvegicus [2]) [%] | ID/g (Rattus norvegicus [3]) [%] | ID/g (Rattus norvegicus [4]) [%] | ID/g (Rattus norvegicus [5]) [%] | ID/g (Rattus norvegicus [6]) [%] | ID/g (Rattus norvegicus [7]) [%] | ID/g (Rattus norvegicus [8]) [%] | ID/g (Rattus norvegicus [9]) [%] | ID/g (Rattus norvegicus [10]) [%] | ID/g (Rattus norvegicus [11]) [%] | ID/g (Rattus norvegicus [12]) [%] | ID/g (Rattus norvegicus [13]) [%] | ID/g (Rattus norvegicus [14]) [%] | ID/g (Rattus norvegicus [15]) [%] | ID/g (Rattus norvegicus [16]) [%] | ID/g (Rattus norvegicus [17]) [%] | ID/g (Rattus norvegicus [18]) [%] | ID/g (Rattus norvegicus [19]) [%] | ID/g (Rattus norvegicus [20]) [%] | further results
1 | C[C@@H]1Cc2cc(O)ccc2[C@H]2CC[C@]3(C)[C@@H](O)[C@H](I)C[C@H]3[C@H]12 | 0.01 | 0.27 | 0.15 | 0.06 | 0.32 | 1.12 | 0.38 | 1.79 | 1.3 | 0.3 | 0.5 | 0.13 | 0.72 | 0.82 | 0.03 | 0.54 | 0.54 | 0.57 | 0.08 | 0.33 | ID/g (Rattus norvegicus [21]): 0.22%; ID/g (Rattus norvegicus [22]): 5.25%; ID/g (Rattus norvegicus [23]): 334.84%; ID/g (Rattus norvegicus [24]): 43.5%; ID/g (Rattus norvegicus [25]): 66.19%; ID/g (Rattus norvegicus [26]): 320.54%; ID/g (Rattus norvegicus [27]): 45.15%; ID/g (Rattus norvegicus [28]): 0.34%; ID/g (Rattus norvegicus [29]): 6.35%; ID/g (Rattus norvegicus [30]): 0.45%; ID/g (Rattus norvegicus [31]): 0.33%
2 | CCO[C@H]1C[C@]2(C)[C@@H](O)[C@H](I)C[C@H]2[C@@H]2CCc3cc(O)ccc3[C@H]21 | 0.13 | 0.72 | 0.52 | 0.35 | 0.69 | 0.94 | 0.52 | 1.51 | 2.26 | 0.24 | 1.78 | 0.96 | 2.31 | 1.72 | 0.23 | 1.3 | 1.05 | 1.44 | 0.7 | 1.76 | ID/g (Rattus norvegicus [21]): 1.28%; ID/g (Rattus norvegicus [22]): 11.67%; ID/g (Rattus norvegicus [23]): 773.37%; ID/g (Rattus norvegicus [24]): 156.51%; ID/g (Rattus norvegicus [25]): 218.87%; ID/g (Rattus norvegicus [26]): 703.1%; ID/g (Rattus norvegicus [27]): 110.96%; ID/g (Rattus norvegicus [28]): 0.72%; ID/g (Rattus norvegicus [29]): 13.08%; ID/g (Rattus norvegicus [30]): 1.29%; ID/g (Rattus norvegicus [31]): 1.09%
